Reference: ChEMBL document CHEMBL4513216, “Probing the Open Global Health Chemical Diversity Library for Multistage-Active Starting Points for Next-Generation Antimalarials” (ACS Infect Dis, 2020)

Test: Toxicity liver stage against HepG2, at 10uM
Assay type: cell-based
Set-up: test concentration 10 uM, cell line HepG2-A16-CD81EGFP
Conditions: human, HepG2-A16-CD81EGFP cells; read-out: INHIBITION
Summary of the method: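 Uninfected HepG2-A16-CD81EGFP cells, 3 × 10^3 per well, 1536-well, plated on prespotted compound at 10 μM final, parasite-free screening media added to match infected plates; puromycin 10 μM positive, DMSO 0.5% negative; run in parallel with 48 h PbLuc assay at 37 °C, 5% CO2; viability by CellTiter-Glo luminescence, normalized to controls.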

Structure (SMILES) | cytotoxicity at 10 µM [%]
O=C(CNc1ccc(OC2CCOC2)cc1)NCc1ccc(F)cc1 (centres undefined) | 3.4
CC(=O)N1CCC(Oc2ccc(Cl)cc2C(=O)N2CCCO2)CC1 | 15.3
CC(C)Nc1ccc2c(c1)C1(CCOCC1)C(=O)N2c1ccsc1 | 11
Cc1ccc(N2CCCC(NCC3=Cc4ccccc4OC3)C2)nn1 (centres undefined) | -10.2
NC(=O)Cn1cc(NC(=O)N2CCCCCC2)cn1 | -11.8
COCCN(C)C[C@@H]1CN(Cc2ccnc3ccccc23)C[C@@H]1CO | -6.33
O=C(C1CCCC1)N1C[C@H]2CNC[C@H]2C1 | 1.47
Cc1nn(CCNC(C)Cn2cncn2)c(C)c1Cl (centres undefined) | 13.4
Cc1ccsc1CNC(=O)Cc1c(C)nc2c(c1C)c(=O)[nH]n2C | -0.168
COCCN(C)c1nc(-c2ccncc2)nc2c1CCN(C(C)=O)C2 | -2.16
c1cc(-c2cnc(NC3CC3)nc2[C@H]2CCCO2)ccn1 | 9.83
CCOC(=O)N1CCC2(CC1)N=C(CCC(C)C)NC2=O | -6.55
CCOCCC(=O)NC(c1noc(C)n1)c1ccccc1F (centres undefined) | 0.101
CNC(=O)CN1CCC(c2cc(OC)cc(OC)c2)C1 (centres undefined) | 4.38
CCc1nccn1CCCNC(=O)c1cnn(-c2ccccc2OC)c1 | -17.1
CCN(CC)C(=O)[C@@H]1C[C@H](NC(=O)c2ccn(C(C)(C)C)c2)CN1C | -19.3
Cn1cc(Br)c(C(=O)NCCCn2cc(Br)cn2)n1 | -6.4
O=C(NC(C1CC1)C1CC1)c1cccc[n+]1[O-] | 10.8
CC(C)[C@H](NC(=O)Cn1nc2c(cc1=O)CCCC2)C(=O)O | 1.85
CN(Cc1cnn(C)c1)C(=O)Cc1ccc2c(c1)OCCO2 | 2.45
Cc1ccc(C(=O)N2CCCC3(CCCC(=O)N3C)C2)cc1F (centres undefined) | 4.12
CCn1nccc1CNC(=O)NC1CCCCC1 | -27.5

Structure (SMILES) | cytotoxicity at 10 µM [%]
CN(C)c1nc(N)nc(CN2CCC(c3ccccc3)CC2)n1 | 7.36
CN(CCC(=O)N1CCc2sccc2C1)Cc1cnn(C)c1 | -18.6
OCc1cnc(Nc2ccccc2)nc1 | 11.3
c1ccc(C(c2ccccc2)N2CCN(CCn3cncn3)CC2)cc1 | -7.72
COc1cccc2c1OCCCN(c1nc(C)nc3c1CCNCC3)C2 | -10.6
Cc1nonc1C1CCCN1C(=O)c1cn2ccsc2n1 (centres undefined) | 9.59
CN(C)CCn1ccnc1C1CCCN(c2ncc(Cl)cc2F)C1 (centres undefined) | -1.75
Cc1ccc(-c2cccc(-c3ccn(CCN4CCCC4)n3)c2)nn1 | -8.74
CC1CCCCN1c1nc2c(c(=O)[nH]1)CCN(Cc1cccnc1)C2 (centres undefined) | -6.15
O=C(c1cnc2n1CCCC2)N1CCCC1 | -10.6
O=C(NCCN1CCOCC1)NCc1ccc(-n2cccn2)cc1 | -6.4
Cc1cnn(CC2CCCN2Cc2nnc(Cc3ccccc3)o2)c1 (centres undefined) | -11.7
COc1ccc(C(=O)N2CCCCC2c2ccccn2)c(OC)n1 (centres undefined) | -0.649
Cc1nnc(C2CCN(C(=O)c3ccc4nccnc4c3)CC2)s1 | 5.05
COCCCN(Cc1ccccn1)S(=O)(=O)c1ccc(OC)cc1 | 5.85
c1ccc(CCN2C[C@@H]3OCCN(c4ncccn4)[C@@H]3C2)cc1 | -74.1
Cc1cnn(CC2CN(Cc3nnc(C4CC4)o3)CCO2)c1 (centres undefined) | -11.8
COc1ccccc1OCc1cc(C(=O)N2CC=CC2C(C)C)n[nH]1 (centres undefined) | -2.72
Cn1nc(C(=O)NN2CCOCC2)c(Cl)c1C(F)(F)F | 2.99
Cn1cc(NC(=O)CNC(=O)N2CCN(c3ccc(F)cc3)CC2)cn1 | 2.27
CC(C)CNC(=O)[C@H]1CCS(=O)(=O)[C@@H]2CN(c3ncccn3)C[C@H]12 | -110
Cc1nc(C)c(CN2CCOC(CN(C)c3cccnn3)C2)s1 (centres undefined) | -7.16

Structure (SMILES) | cytotoxicity at 10 µM [%]
CCn1c(CN(C)CC(=O)N(C)C)nc2c(F)cccc21 | -4.36
CC(=O)N1CCN(C(=O)NC(C)Cn2ccnc2)CC1 (centres undefined) | -1.05
Cn1cc(C(=O)N2CCCN(c3cccnn3)CC2)c2ccccc21 | 4
CN(C)c1ncc(C(=O)N2C[C@H]3CC(Oc4ccccc4)C[C@H]3C2)cn1 (some centres undefined) | 2.54
CC(=O)N1Cc2nccn2CC(CNC(=O)c2ccnnc2)C1 (centres undefined) | -138
CCOc1ncccc1NC(=O)c1ccc(C(C)=O)s1 | 2.99
CN(Cc1cccnc1)[C@@H]1CN(c2ccccn2)[C@@H]2CCCO[C@H]12 | 2.78
Cc1ccc(C(=O)NC2CCN(C(=O)Nc3ccccn3)CC2)s1 | -4.54
c1ccc(-c2nnc(CNC3CCCN(c4cccnn4)C3)o2)cc1 (centres undefined) | -9.45
O=C1OCCC1N1CCN(c2cnccn2)CC1 (centres undefined) | -0.0916
CCc1cnc(N2C[C@@H]3C[C@H](C(=O)N4CCOCC4)[C@H](C2)O3)nc1 | -104
CCS(=O)(=O)N1CCc2nc(C3CCN(C(=O)C4CC4)C3)nc(O)c2C1 (centres undefined) | -25.9
Cc1cc(C)cc(CCC(=O)N(C)CCc2cn[nH]c2)c1 | 3.04
Cc1ccc2cc(C(=O)N3CCCC3Cn3cccn3)[nH]c2c1 (centres undefined) | -7.39
CNS(=O)(=O)c1ccc(F)c(C(=O)NCc2ccnc(OC)c2)c1 | -9.8
CCCNc1ccc(C(=O)NCCc2ccc(Cl)cc2)cn1 | -1.05
COc1cccc(CNC(=O)Nc2ccc3[nH]nnc3c2)c1OC | 3.2
CN(C)C(C(=O)NCCSc1ncn[nH]1)c1cccc(F)c1 (centres undefined) | -1.64
Cc1cc(CN(C)C2CCCN(Cc3noc(C)n3)C2)no1 (centres undefined) | 1.46
COCC1CC2(CCN(c3cccc(C)n3)CC2)CN1C(C)C (centres undefined) | -109
COc1cc(F)ccc1-c1cc(CO)ccn1 | 6.58
O=C(c1cc(Cn2cnc3ccccc32)on1)N1CCOCC1 | -2.46

Structure (SMILES) | cytotoxicity at 10 µM [%]
CC(C)NC(=O)N1CC[C@H]2[C@H]1CCN2c1ncccn1 | -0.155
CC(NCCCN1CCCC1=O)c1cc(Br)ccc1F (centres undefined) | 1.63
COCCCN1CCC(C(=O)c2cc(F)ccc2F)CC1 | -10.9
Cn1c(Cn2ccnc2)nnc1C1CCCN(Cc2ccncc2)C1 (centres undefined) | 12.1
Cc1ccc(Br)c(S(=O)(=O)NCc2ccnn2C)c1 | 0.67
CNC(=O)Cc1noc(-c2cc3c(s2)CCC(C)(C)C3)n1 | 3.57
COc1ccc(CN(C)[C@@H]2CN(C(=O)c3cnn(C)c3)C[C@H]2O)cc1 | -21.9
Cc1nn(-c2ccccc2)cc1C(=O)N1CCCC(n2ccnc2)C1 (centres undefined) | -14.4
CN(C)c1nc(N2CCCC2)nc2c1CCN(Cc1nccn1C)CC2 | -97.2
COc1nc2c(cc1C(=O)NCc1noc(-c3ccco3)n1)CCC2 | -6.04
CN1CCCC(CCC(=O)NCCCn2ncc3ccccc32)C1 (centres undefined) | 2.39
Cc1cc(CN2CCN(CC3CC3)[C@@H]3CS(=O)(=O)C[C@@H]32)cc(C)c1O | 2.78
Cc1nn(C)c(N(C)C)c1CNCC(O)c1ccccc1 (centres undefined) | -0.989
Cc1ccc(O)c(-c2cc(NCCO)nc3[nH]ccc23)c1 | 14.1
CC[C@H](C)[C@H](NC(=O)c1cccc(-n2cnnn2)c1)C(=O)OC | 7.98
O=C(NCCCNC(=O)C1CCC1)NCCn1cccc1 | 0.215
Cc1nnc(NCC(c2ccco2)N(C)C)c(C#N)c1C (centres undefined) | -3.01
CCC=C(C)C(=O)NCCc1csc(N2CCCC2)n1 | 18.7
CCOc1ccc2cc(C(=O)N3CCn4c(CC)nnc4C3)[nH]c2c1 | -4.77
CNC(=O)c1cn2cc(-c3ccccc3Cl)n(CC3CC3)c(=O)c2n1 | 0.562
CCN1CCN(Cc2ccnc(-c3cccnc3)n2)CC1 | -5.23
COc1cccc(CN(C)CC(=O)NC2(C)CCS(=O)(=O)C2)c1 (centres undefined) | -2.3

Structure (SMILES) | cytotoxicity at 10 µM [%]
CCc1nnc(Nc2cccc(C3CCCN(CC(C)(C)C)C3)n2)s1 (centres undefined) | -33.9
Cc1ccc(C2CN(C(=O)c3c(C)cc(C)[nH]c3=O)CCO2)c(C)c1 (centres undefined) | -19.8
COCC(=O)N1CC[C@@H]2CN(Cc3cccc(Cl)c3)S(=O)(=O)[C@@H]2CC1 | -3.07
COCC(NC(=O)c1ccoc1C)c1cccc(C(F)(F)F)c1 (centres undefined) | -5.95
Cc1noc(C)c1-c1cncc(C2CCCN2Cc2ncccc2F)n1 (centres undefined) | 7.84
CCCS(=O)(=O)N1C[C@@H](c2nc(C)no2)C[C@H]2OCC[C@H]21 | -130
CC(c1ccccc1F)N(CC(N)=O)C1CC1 (centres undefined) | -46.3
Cc1cc(C(=O)N2CCCC(N3CCCCCC3)C2)nn1C(C)(C)C (centres undefined) | -4.4
COc1cc(C)ccc1S(=O)(=O)N[C@H]1CN(C(C)=O)C[C@@H]1C1CC1 | 5.71
COc1ccc(CN(CC2CCCO2)c2nc3c(s2)c(C)nn3C)cc1 (centres undefined) | 11.4
CC(C)CNC(=O)C[S+]([O-])Cc1csc(C2CCCCC2)n1 (centres undefined) | -48.5
c1cc(CN2CC[C@H]3O[C@@H](COCC4CCOCC4)CC[C@H]32)ccn1 | -69.8
Cc1ccc2nc(-c3nc4c([nH]3)CCCNC4=O)cn2c1 | 4.42
CNC(=O)CC1CCN(Cc2nc(-c3ccc(SC)cc3)oc2C)CC1 | -8.97
Fc1ccc(CN2CCO[C@H]3[C@H](OCC4CC4)CC[C@@H]32)cc1 | -5.34
Cc1cncc(C(=O)N[C@@H]2CC[C@@H](N3CCOCC3)[C@@H]2O)c1 | 0.331
CNC(=O)N1CCC2(CC1)CC[C@@]1(C(=O)NC)CN(S(C)(=O)=O)C[C@@H]21 | -3.91
Cc1ccc2nc(CN3CCC(O)(CN4CCCC4)CC3)cc(O)c2c1 | -51.9
Cc1ccc(C(=O)N2CCN(CCc3cccs3)CC2)c(=O)[nH]1 | -3.94
CCc1ccc(O)c(C(=O)N2CCN(CC(=O)N3CCCCC3)CC2)c1 | 9.06
O=C1CC2(CCN(Cc3ccc(C(F)(F)F)nc3)CC2)CN1 | -6.33
